From ChEMBL document CHEMBL2016515, “Triazoloamides as potent γ-secretase modulators with reduced hERG liability” (Bioorg Med Chem Lett, 2012) come the findings set out here.

The target of assay [1] is Gamma-secretase. The experiment in a line: Inhibition of gamma secretase-mediated amyloid beta40 production in human SH-SY5Y cells overexpressing beta-APP C-terminal SPA4CT by electrochemiluminescent analysis. It counts as cell-based. In outline:
(§1)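 Each compound tested in at least two independent experiments; values reported in μM.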

In assay [2] the target is Gamma-secretase. Put plainly: Inhibition of gamma secretase-mediated amyloid beta42 production in human SH-SY5Y cells overexpressing beta-APP C-terminal SPA4CT by electrochemiluminescent analysis. It counts as cell-based. The method in brief:
as §1

Assay [3] in a line: Inhibition of gamma-secretase-mediated notch intracellular domain cleavage in HeLa cells by luciferase reporter gene assay. It counts as cell-based. In outline: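 Split-luciferase complementation: γ-secretase cleavage of NotchΔE frees NICD fused to N-terminal luciferase, which enters the nucleus and binds RBP-Jk fused to C-terminal luciferase. Total luminescence is read after adding luciferin to lysed cells. At least two independent experiments; values in μM.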
Background: Reporter assays use an easily measured gene product as a stand-in for the process of interest.

The target in assay [4] is Voltage-gated inwardly rectifying potassium channel KCNH2 (Homo sapiens, UniProt Q12809).
Chain of Voltage-gated inwardly rectifying potassium channel KCNH2 (Q12809 whole entry): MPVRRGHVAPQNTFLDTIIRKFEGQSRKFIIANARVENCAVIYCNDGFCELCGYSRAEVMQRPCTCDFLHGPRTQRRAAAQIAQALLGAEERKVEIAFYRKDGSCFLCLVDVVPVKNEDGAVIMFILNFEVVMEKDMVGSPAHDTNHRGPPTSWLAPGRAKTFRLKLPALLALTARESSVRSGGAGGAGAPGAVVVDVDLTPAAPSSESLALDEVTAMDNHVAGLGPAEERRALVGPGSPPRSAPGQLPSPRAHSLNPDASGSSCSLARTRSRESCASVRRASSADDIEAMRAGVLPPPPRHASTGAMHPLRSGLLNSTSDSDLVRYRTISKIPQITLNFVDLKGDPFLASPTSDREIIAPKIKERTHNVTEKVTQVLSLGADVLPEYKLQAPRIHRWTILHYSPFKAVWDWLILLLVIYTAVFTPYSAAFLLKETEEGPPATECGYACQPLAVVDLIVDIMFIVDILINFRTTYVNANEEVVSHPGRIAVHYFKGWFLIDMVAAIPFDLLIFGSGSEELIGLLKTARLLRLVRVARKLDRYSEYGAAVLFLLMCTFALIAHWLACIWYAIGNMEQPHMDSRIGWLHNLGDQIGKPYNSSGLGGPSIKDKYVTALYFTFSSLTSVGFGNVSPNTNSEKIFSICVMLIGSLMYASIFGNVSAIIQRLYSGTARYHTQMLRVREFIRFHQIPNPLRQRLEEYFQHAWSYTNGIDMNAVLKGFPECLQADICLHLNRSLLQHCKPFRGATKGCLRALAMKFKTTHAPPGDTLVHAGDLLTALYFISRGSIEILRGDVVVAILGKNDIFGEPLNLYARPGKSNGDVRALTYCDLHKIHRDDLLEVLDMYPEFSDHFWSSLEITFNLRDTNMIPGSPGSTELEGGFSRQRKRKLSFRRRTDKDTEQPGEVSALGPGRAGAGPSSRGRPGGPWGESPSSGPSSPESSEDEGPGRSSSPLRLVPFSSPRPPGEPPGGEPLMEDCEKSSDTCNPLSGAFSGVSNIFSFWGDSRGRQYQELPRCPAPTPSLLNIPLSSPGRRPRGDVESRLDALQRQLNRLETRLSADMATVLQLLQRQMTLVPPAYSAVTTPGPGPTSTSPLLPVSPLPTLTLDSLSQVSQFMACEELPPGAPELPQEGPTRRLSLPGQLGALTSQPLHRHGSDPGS

As to `COc1cc(-c2cn([C@H]3CCCCN(CC(F)(F)F)C3=O)nn2)ccc1-n1cnc(C)c1`, the half-inhibitory concentration (IC50) (as a rule, the concentration that gives 50% inhibition) is 2210 nM against Gamma-secretase [1], 300 nM on Gamma-secretase [2] and above 50000 nM in assay [3].

In the case of `COc1cc(-c2cn(CC(=O)N3CCC(c4nc5ccccc5o4)CC3)nn2)ccc1-n1cnc(C)c1`, the 50% inhibitory concentration (IC50) at Gamma-secretase [1] is above 10000 nM; on Gamma-secretase [2], 940 nM; in assay [3] it was above 50000 nM; in assay [4] it was 10300 nM.

In the case of `COc1cc(-c2cn(C3CC(C)(C)CCNC3=O)nn2)ccc1-n1cnc(C)c1` (racemic), the IC50 is 7420 nM against Gamma-secretase [1], 1310 nM at Gamma-secretase [2], above 50000 nM in assay [3] and 20800 nM in assay [4].

In the case of `COc1cc(-c2cn(CC(=O)N(Cc3ccc(F)cc3)C3C4CC5CC(C4)CC3C5)nn2)ccc1-n1cnc(C)c1` (configuration not stated), the IC50 on Gamma-secretase [1] was 1900 nM; at Gamma-secretase [2] it was 240 nM; in assay [3] it was above 50000 nM; in assay [4], 250 nM.

Regarding `COc1cc(-c2cn(CC(=O)N([C@H](C)c3ccccc3)[C@H](C)c3ccccc3)nn2)ccc1-n1cnc(C)c1`, the IC50 on Gamma-secretase [1] was 5170 nM; against Gamma-secretase [2], 430 nM; in assay [3], above 50000 nM.

With `COc1cc(-c2cn(CC(=O)N(CC(F)(F)F)c3cccc4ccccc34)nn2)ccc1-n1cnc(C)c1`, the results for the concentration for half-maximal inhibition (IC50) (against Gamma-secretase [1]; at Gamma-secretase [2]; in assay [3]) were 410 nM, 90 nM and 45100 nM, respectively.

Regarding `COc1cc(-c2cn(CC(=O)N(CC(F)(F)F)c3ccc4c(c3)CCC4)nn2)ccc1-n1cnc(C)c1`, the figures for the half-inhibitory concentration (IC50) (against Gamma-secretase [1]; at Gamma-secretase [2]; in assay [3]) were 1250 nM, 180 nM and 24600 nM, respectively.

`COc1cc(-c2cn(C3CCCCNC3=O)nn2)ccc1-n1cnc(C)c1` (racemic): the IC50 on Gamma-secretase [1] is above 10000 nM; against Gamma-secretase [2], 4420 nM; in assay [3], above 50000 nM.

Turning to `COc1cc(-c2cn(C3C(=O)NC4CCC3C4)nn2)ccc1-n1cnc(C)c1` (racemic), the IC50 is 9870 nM on Gamma-secretase [1], 1090 nM at Gamma-secretase [2] and above 50000 nM in assay [3].

Consider `COc1cc(-c2cn(CC(=O)N(C3CCCCC3)C3CCCCC3)nn2)ccc1-n1cnc(C)c1`, for which the 50% inhibitory concentration (IC50) was above 10000 nM against Gamma-secretase [1], 200 nM against Gamma-secretase [2] and 9000 nM in assay [3].

`COc1cc(-c2cn(CC(=O)NC3C4CC5CC(C4)CC3C5)nn2)ccc1-n1cnc(C)c1` (configuration not stated): the IC50 at Gamma-secretase [1] was above 10000 nM; against Gamma-secretase [2], 680 nM; in assay [3] it was above 50000 nM.

As to `COc1cc(-c2cn([C@H]3C[C@@H](C(C)(C)C)CCN(CC45CC6CC(CC(C6)C4)C5)C3=O)nn2)ccc1-n1cnc(C)c1`, the IC50 against Gamma-secretase [1] is 1330 nM; against Gamma-secretase [2] it was 240 nM; in assay [3], above 50000 nM.

In the case of `COc1cc(-c2cn([C@H]3C[C@@H]([Si](C)(C)C)CCN(Cc4ccccc4)C3=O)nn2)ccc1-n1cnc(C)c1`, the IC50 amounted to 440 nM on Gamma-secretase [1], 70 nM against Gamma-secretase [2] and 10200 nM in assay [3].

As for `COc1cc(-c2cn(CC(=O)N(Cc3ccccc3)Cc3ccccc3)nn2)ccc1-n1cnc(C)c1`, the results for the IC50 (on Gamma-secretase [1]; against Gamma-secretase [2]; in assay [3]) were 4420 nM, 370 nM and above 50000 nM, respectively.

As for `COc1cc(-c2cn([C@H]3C[C@@H](C(F)(F)F)CN(CC(F)(F)F)C3=O)nn2)ccc1-n1cnc(C)c1`, the IC50 on Gamma-secretase [1] was 1910 nM; against Gamma-secretase [2], 290 nM; in assay [3], above 50000 nM.

On to `COc1cc(-c2cn([C@H]3C[C@@H](C(C)(C)C)CCN(CC(C)(C)C)C3=O)nn2)ccc1-n1cnc(C)c1`, for which the half-inhibitory concentration (IC50) was found to be 840 nM against Gamma-secretase [1], 130 nM against Gamma-secretase [2] and 20000 nM in assay [3].

As for `COc1cc(-c2cn([C@H]3C[C@@H](C(F)(F)F)CCN(Cc4ccccc4)C3=O)nn2)ccc1-n1cnc(C)c1`, the IC50 on Gamma-secretase [1] stood at 420 nM; against Gamma-secretase [2], 80 nM; in assay [3], 40800 nM.

Take `COc1cc(-c2cn(CC(=O)Nc3cccc4ccccc34)nn2)ccc1-n1cnc(C)c1`: the IC50 is 4850 nM against Gamma-secretase [1], 610 nM at Gamma-secretase [2], 26700 nM in assay [3] and above 10000 nM in assay [4].

Regarding `COc1cc(-c2cn(CC(=O)N(CC(F)(F)F)c3ccc4c(c3)OC(F)(F)O4)nn2)ccc1-n1cnc(C)c1`, the 50% inhibitory concentration (IC50) is 1180 nM against Gamma-secretase [1], 160 nM on Gamma-secretase [2] and 38200 nM in assay [3].

With `COc1cc(-c2cn(C3CCCC(C(C)(C)C)NC3=O)nn2)ccc1-n1cnc(C)c1` (racemic), the IC50 is 5120 nM at Gamma-secretase [1], 480 nM at Gamma-secretase [2] and above 50000 nM in assay [3].

Turning to `COc1cc(-c2cn([C@H]3C[C@@H](C(F)(F)F)CCN(CC(F)(F)F)C3=O)nn2)ccc1-n1cnc(C)c1`, the IC50 is 210 nM against Gamma-secretase [1], 20 nM at Gamma-secretase [2] and above 50000 nM in assay [3].

As to `COc1cc(-c2cn(CC(=O)N(Cc3ccccc3)CC(F)(F)F)nn2)ccc1-n1cnc(C)c1`, the results for the IC50 (against Gamma-secretase [1]; on Gamma-secretase [2]; in assay [3]) were 2430 nM, 270 nM and above 40000 nM, respectively.

As to `COc1cc(-c2cn(CC(=O)Nc3ccc4c(c3)OC(F)(F)O4)nn2)ccc1-n1cnc(C)c1`, the IC50 at Gamma-secretase [1] amounted to 2070 nM; against Gamma-secretase [2], 450 nM; in assay [3] it was 29600 nM.

As for `COc1cc(-c2cn(CC(=O)N(c3ccccc3)C3CCCCC3)nn2)ccc1-n1cnc(C)c1`, the half-inhibitory concentration (IC50) turned out to be 8710 nM at Gamma-secretase [1] and 620 nM on Gamma-secretase [2].

As to `COc1cc(-c2cn(C3CC([Si](C)(C)C)CCNC3=O)nn2)ccc1-n1cnc(C)c1` (racemic), the IC50 at Gamma-secretase [1] was found to be 1230 nM; at Gamma-secretase [2], 330 nM; in assay [3] it was 45300 nM.

On to `COc1cc(-c2cn(C3CC(C(F)(F)F)CCNC3=O)nn2)ccc1-n1cnc(C)c1` (racemic), for which the IC50 is 9100 nM against Gamma-secretase [1], 1270 nM at Gamma-secretase [2] and above 50000 nM in assay [3].

On to `COc1cc(-c2cn(C3CC[C@H]4CCCC[C@@H]4NC3=O)nn2)ccc1-n1cnc(C)c1` (mixture of isomers), for which the IC50 against Gamma-secretase [1] was 3860 nM; against Gamma-secretase [2], 620 nM; in assay [3], above 50000 nM.

With `COc1cc(-c2cn(CC(=O)N(c3ccccc3)c3ccccc3)nn2)ccc1-n1cnc(C)c1`, the IC50 against Gamma-secretase [1] was above 10000 nM; against Gamma-secretase [2] it was 1630 nM.

As for `COc1cc(-c2cn(C3CC(C(F)(F)F)CNC3=O)nn2)ccc1-n1cnc(C)c1` (racemic), the IC50 against Gamma-secretase [1] is 6160 nM; against Gamma-secretase [2], 1110 nM; in assay [3], above 50000 nM; in assay [4], above 30000 nM.

As for `COc1cc(-c2cn(CC(=O)N(Cc3ccccc3)[C@H](C)c3ccccc3)nn2)ccc1-n1cnc(C)c1`, the figures for the half-maximal inhibitory concentration (IC50) (against Gamma-secretase [1]; at Gamma-secretase [2]; in assay [3]) were 3010 nM, 230 nM and above 50000 nM, respectively.

Consider `COc1cc(-c2cn(CC(=O)N(CC(F)(F)F)c3ccc4ccccc4c3)nn2)ccc1-n1cnc(C)c1`, for which the values for the concentration for half-maximal inhibition (IC50) (against Gamma-secretase [1]; on Gamma-secretase [2]; in assay [3]) were 660 nM, 80 nM and 48500 nM, respectively.

As to `COc1cc(-c2cn([C@H]3C[C@@H](C(C)(C)C)CCN(Cc4ccccc4)C3=O)nn2)ccc1-n1cnc(C)c1`, the IC50 against Gamma-secretase [1] was 420 nM; against Gamma-secretase [2], 80 nM; in assay [3], 40100 nM.

With `COc1cc(-c2cn([C@H]3C[C@@H](C(C)(C)C)CCN(CC(F)(F)F)C3=O)nn2)ccc1-n1cnc(C)c1`, the IC50 came to 170 nM at Gamma-secretase [1], 9 nM at Gamma-secretase [2] and 24300 nM in assay [3].

`COc1cc(-c2cn([C@H]3C[C@@H](c4ccccc4)CCN(CC(F)(F)F)C3=O)nn2)ccc1-n1cnc(C)c1`: the half-inhibitory concentration (IC50) on Gamma-secretase [1] was 150 nM; against Gamma-secretase [2], 20 nM; in assay [3], above 50000 nM.

Turning to `COc1cc(-c2cn([C@H]3CC[C@H](c4ccccc4)CN(Cc4ccccc4)C3=O)nn2)ccc1-n1cnc(C)c1`, the IC50 at Gamma-secretase [1] was 510 nM; at Gamma-secretase [2], 80 nM; in assay [3], 11100 nM.

For the compound `COc1cc(-c2cn(C3CC(C4CCCCC4)CCNC3=O)nn2)ccc1-n1cnc(C)c1` (racemic), the IC50 amounted to 660 nM at Gamma-secretase [1], 160 nM against Gamma-secretase [2], 17000 nM in assay [3] and 3680 nM in assay [4].
